Measured values from ChEMBL document CHEMBL1275337, “Biflavonoids from Torreya nucifera displaying SARS-CoV 3CL(pro) inhibition” (Bioorg Med Chem, 2010).
pIC50, pKi: −log10 of the molar value.

Legend:
[1] = molecular target: T1, Replicase polyprotein 1ab (Severe acute respiratory syndrome-related coronavirus, UniProt P0C6X7); test: Inhibition of SARS coronavirus 3C-like protease after 60 mins by FRET assay
[2] = molecular target: T1, Replicase polyprotein 1ab; test: Non-competitive inhibition of SARS coronavirus 3C-like protease by Dixon plot analysis
Summary of the method: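 Inhibition mode comes from FRET protease rates at substrate concentrations of 2.5, 5.0 and 10.0 µM across several inhibitor concentrations. Ki is taken from Dixon (1/V versus [I]) and Lineweaver-Burk plots; type is assigned from Vmax versus inhibitor concentration. Triplicate experiments.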

[3] = molecular target: Replicase polyprotein 1ab (Severe acute respiratory syndrome-related coronavirus) (UniProt P0C6X7); test: Inhibition of SARS coronavirus 3C-like protease at 200 uM after 60 mins by FRET assay

Row | SMILES | pIC50 [1] | pKi [2] | inhibition [3]
1 | O=c1cc(-c2ccc(O)c(O)c2)oc2cc(O)cc(O)c12 [LUTEOLIN] | 4.70 | – | –
2 | COc1ccc(-c2cc(=O)c3c(O)cc(O)c(-c4cc(-c5cc(=O)c6c(O)cc(OC)cc6o5)ccc4OC)c3o2)cc1 [SCIADOPITISIN] | 4.42 | 4.45 | –
3 | COC(=O)[C@]1(C)CCC[C@]2(C)c3ccc(C(C)C)cc3CC[C@@H]12 [METHYL DEHYDROABIETATE] | 3.68 | – | 46.7%
4 | CC(C)C1=CC2=CC[C@@H]3[C@](C)(CCC[C@@]3(C)C(=O)O)[C@H]2CC1 [ABIETIC ACID] | 3.72 | – | 58%
5 | CC(=O)Oc1cc2c(cc1C(C)C)CC[C@H]1[C@](C)(CO)CCC[C@]21C | 3.89 | – | 78.6%
6 | CC(C)c1cc2c(cc1O)[C@@]1(C)CCC[C@@](C)(C=O)[C@@H]1CC2 [18-OXOFERRUGINOL] | 3.79 | – | 70.5%
7 | CC(C)c1cc2c(cc1O)[C@@]1(C)CC[C@H](O)C(C)(C)[C@@H]1CC2 [HINOKIOL] | 3.63 | – | 39.1%
8 | COc1ccc(-c2cc(=O)c3c(O)cc(O)cc3o2)cc1-c1c(O)cc(O)c2c(=O)cc(-c3ccc(O)cc3)oc12 [BILOBETIN] | 4.14 | 4.09 | –
9 | O=c1cc(-c2ccc(O)c(-c3c(O)cc(O)c4c(=O)cc(-c5ccc(O)cc5)oc34)c2)oc2cc(O)cc(O)c12 [AMENTOFLAVONE] | – | 4.86 | –
10 | O=c1cc(-c2ccc(O)cc2)oc2cc(O)cc(O)c12 [APIGENIN] | 3.55 | – | 40%
11 | COc1cc(O)c2c(=O)cc(-c3ccc(OC)c(-c4c(O)cc(O)c5c(=O)cc(-c6ccc(O)cc6)oc45)c3)oc2c1 [GINKGETIN] | 4.49 | 4.52 | –
12 | C=C1CC[C@H]2[C@](C)(CO)CCC[C@]2(C)[C@H]1CC/C(C)=C\CO [KAYADIOL] | 3.86 | – | 75.2%
13 | CC(C)c1cc2c(cc1O)[C@@]1(C)CCCC(C)(C)[C@@H]1CC2 [FERRUGINOL] | 4.30 | – | 92.7%
14 | C=C[C@@]1(C)CC[C@H]2C(=CC[C@@H]3[C@]2(C)CCC[C@@]3(C)C(=O)O)C1 [ISOPIMARIC ACID] | 3.55 | – | 28.9%
15 | CC(C)c1cc2c(cc1O)[C@@]1(C)CCC[C@@](C)(CO)[C@@H]1CC2 [18-HYDROXYFERRUGINOL] | 3.66 | – | 45.8%
